{"data": "Experimental data gathered from unrelated publications"}
{"SMILES": "CCCCCCC/C=C/C(=O)N1C(=O)/C(=C(/C)O)C(=O)C1Cc1ccc(O)cc1 (stereo not drawn)", "organism": "Proteus vulgaris", "assay": "microbial growth", "test system": "ATCC33420", "quantity": "MIC", "value": "> 200 µg/mL"}
{"SMILES": "O=C(O)c1nc2ccccc2c(=O)n1Cc1cn(-c2ccc([N+](=O)[O-])cc2)nn1", "organism": "Nakaseomyces glabratus", "assay": "microbial growth, broth dilution", "test system": "ATCC90030", "setting": "24 h", "quantity": "IC50", "value": "432 µg/mL"}
{"SMILES": "Cc1c(NN=C2SC(CC#N)=NC2=O)c(=O)n(-c2ccccc2)n1C", "organism": "Bacillus subtilis", "assay": "microbial growth, well diffusion", "setting": "100000 µg/mL", "quantity": "inhibition zone", "value": "14 mm"}
{"SMILES": "CCOC(=O)c1nc2ccccc2c(=O)n1Cc1cn(-c2ccc(C(=O)O)cc2)nn1", "organism": "Nakaseomyces glabratus", "assay": "microbial growth, broth dilution", "test system": "ATCC90030", "setting": "24 h", "quantity": "IC50", "value": "87.7 µg/mL"}
{"SMILES": "O=C1NC(=S)N/C1=C\\c1ccc(-c2ccc(N(c3ccccc3)c3ccccc3)cc2)cc1", "organism": "Bacillus subtilis", "assay": "microbial killing, broth dilution", "test system": "ATCC6633", "quantity": "MBC", "value": "> 1000 µg/mL"}
{"SMILES": "O=C(O)c1nc2ccccc2c(=O)n1Cc1cn(-c2ccccc2[N+](=O)[O-])nn1", "organism": "Nakaseomyces glabratus", "assay": "microbial growth, broth dilution", "test system": "ATCC90030", "setting": "24 h", "quantity": "IC50", "value": "487 µg/mL"}
{"SMILES": "C[C@@H](c1ncncc1F)[C@](O)(Cn1cncn1)c1ccc(F)cc1F", "organism": "Acanthamoeba polyphaga", "assay": "parasite growth, resazurin", "setting": "7 days", "quantity": "IC50", "value": "55.3 µM"}
{"SMILES": "N#CC(=Cc1cn(-c2ccccc2)nc1-c1ccccc1)C1=NC(=O)CS1", "organism": "Bacillus subtilis", "assay": "microbial growth, well diffusion", "setting": "100000 µg/mL", "quantity": "inhibition zone", "value": "29 mm"}
{"SMILES": "O=C1NC(=S)S/C1=C\\c1c2ccccc2c(-c2ccc(N(c3ccccc3)c3ccccc3)cc2)c2ccccc12", "organism": "Bacillus subtilis", "assay": "microbial killing, broth dilution", "test system": "ATCC6633", "quantity": "MBC", "value": "> 1000 µg/mL"}
{"SMILES": "Cc1c(NN=C2SC(C(C#N)=Cc3ccc(Cl)cc3)=NC2=O)c(=O)n(-c2ccccc2)n1C", "organism": "Bacillus subtilis", "assay": "microbial growth, well diffusion", "setting": "100000 µg/mL", "quantity": "inhibition zone", "value": "17 mm"}
{"SMILES": "C[C@@H]1[C@H](O)[C@@H](C)/C=C/C=C/C=C/C=C/C=C/C=C/C=C/[C@H](O[C@@H]2O[C@H](C)[C@@H](O)[C@H](N)[C@@H]2O)C[C@@H]2O[C@](O)(C[C@@H](O)C[C@@H](O)[C@H](O)CC[C@@H](O)C[C@@H](O)CC(=O)O[C@H]1C)C[C@H](O)[C@H]2C(=O)O", "organism": "Cryptococcus neoformans", "assay": "microbial killing", "test system": "ATCC90113", "quantity": "MFC", "value": "1.5 µg/mL"}
{"SMILES": "CCOC(=O)c1nc2ccccc2c(=O)n1Cc1cn(-c2ccc(C)cc2)nn1", "organism": "Nakaseomyces glabratus", "assay": "microbial growth, broth dilution", "test system": "ATCC90030", "setting": "24 h", "quantity": "IC50", "value": "8.4 µg/mL"}
{"SMILES": "CCCCCCC/C=C/C(=O)N1C(=O)/C(=C(\\O)c2ccccc2)C(=O)C1CC(C)C (stereo not drawn)", "organism": "Proteus vulgaris", "assay": "microbial growth", "test system": "ATCC33420", "quantity": "MIC", "value": "> 200 µg/mL"}
{"SMILES": "Cc1c(NC(=O)CC2=NC(=O)CS2)c(=O)n(-c2ccccc2)n1C", "organism": "Bacillus subtilis", "assay": "microbial killing, broth dilution", "quantity": "MBC", "value": "2 µg/mL"}
{"SMILES": "O=C(O)CN1C(=O)/C(=C/c2ccc(-c3ccc(N(c4ccccc4)c4ccccc4)cc3)c3ccccc23)SC1=S", "organism": "Bacillus subtilis", "assay": "microbial killing, broth dilution", "test system": "ATCC6633", "quantity": "MBC", "value": "1000 µg/mL"}
{"SMILES": "CCOC(=O)c1c(N)csc1-c1cn(-c2ccccc2)nc1-c1ccc(C)cc1", "organism": "Bacillus subtilis", "assay": "microbial growth, well diffusion", "setting": "100000 µg/mL", "quantity": "inhibition zone", "value": "28 mm"}
{"SMILES": "Cc1ccccc1-n1cc(Cn2c(C(=O)O)nc3ccccc3c2=O)nn1", "organism": "Nakaseomyces glabratus", "assay": "microbial growth, broth dilution", "test system": "ATCC90030", "setting": "24 h", "quantity": "IC50", "value": "358 µg/mL"}
{"SMILES": "C[C@@H]1[C@H](O)[C@@H](C)/C=C/C=C/C=C/C=C/C=C/C=C/C=C/[C@H](O[C@@H]2O[C@H](C)[C@@H](O)[C@H](N)[C@@H]2O)C[C@@H]2O[C@](O)(C[C@@H](O)C[C@@H](O)[C@H](O)CC[C@@H](O)C[C@@H](O)CC(=O)O[C@H]1C)C[C@H](O)[C@H]2C(=O)O", "organism": "Cryptococcus neoformans", "assay": "microbial growth", "test system": "ATCC90113", "quantity": "IC50", "value": "0.26 µM"}
